From ChEMBL document CHEMBL1158578, “Phloroglucinols from the argentine ferns Elaphoglossum gayanum and E. piloselloides” (2010)

Key:
Assay type in all cases: functional
Biomphalaria peregrina [1] = experiment: Molluscicidal activity against Biomphalaria peregrina after 24 hrs
Summary of the method: (§1)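 Snails (Biomphalaria peregrina) exposed for 24 h to test samples at 50, 20, 10, 5 and 2.5 ppm, with 21 snails per concentration. Mortality was recorded as a percentage. LD50 and LD90 were calculated from the mortality data by probit analysis. CuSO4 at 10 ppm served as the positive control, alongside an untreated control.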

Biomphalaria peregrina [2] = experiment: Molluscicidal activity against Biomphalaria peregrina assessed as mortality at 10 ppm after 24 hrs; summary of the method: as §1
Biomphalaria peregrina [3] = experiment: Molluscicidal activity against Biomphalaria peregrina assessed as mortality at 2.5 ppm after 24 hrs; summary of the method: as §1
Biomphalaria peregrina [4] = experiment: Molluscicidal activity against Biomphalaria peregrina assessed as mortality at 5 ppm after 24 hrs; summary of the method: as §1

Compound CCCC(=O)C1=C(O)C(C)(CC=C(C)C)C(O)=C(Cc2c(O)c(O)cc(OC)c2C(=O)CCC)C1=O (stereo not given) [ELAPHOPILOSIN D] has an LD90 (Biomphalaria peregrina [1]) of 22.8 µM, an LC50 (Biomphalaria peregrina [1]; Biomphalaria peregrina, 24 h, read-out: LD50 (the source's name)) of 14.4 µM and an Activity (Biomphalaria peregrina [2]) of 81%. For the same compound, the Activity (Biomphalaria peregrina [3]) was 10% and the Activity (Biomphalaria peregrina [4]) was 24%.
